According to ChEMBL document CHEMBL1138683 (J Med Chem, 2004):

Assays:
[1] = Anti convulsant activity administered intra peritoneally to mouse for toxicity at 4 hr with dose of 300 mg/kg; 0/2= No of animals exhibiting toxicity /No of animals tested; assay type: organism-based; set-up: dose 300 mg/kg; settings: in vivo, ip
[2] = Anti convulsant activity administered intra peritoneally to mouse for toxicity at 4 hr with dose of 100 mg/kg; 0/4= No of animals exhibiting toxicity /No of animals tested; assay type: organism-based; set-up: dose 100 mg/kg; settings: in vivo, ip
[3] = Anti convulsant activity administered intra peritoneally to mouse for toxicity at 0.5 hr with dose of 30 mg/kg; 0/4= No of animals exhibiting toxicity /No of animals tested; assay type: organism-based; set-up: dose 30 mg/kg; settings: in vivo, ip
[4] = Anti convulsant activity administered intra peritoneally to mouse for toxicity at 0.5 hr with dose of 100 mg/kg; 1/8= No of animals exhibiting toxicity /No of animals tested; assay type: organism-based; set-up: dose 100 mg/kg; settings: in vivo, ip
[5] = Anti convulsant activity administered intra peritoneally to mouse for toxicity at 0.5 hr with dose of 300 mg/kg; 4/4= No of animals exhibiting toxicity /No of animals tested; assay type: organism-based; set-up: dose 300 mg/kg; settings: in vivo, ip
[6] = test system: Mus musculus; assay: Anti convulsant activity administered intra peritoneally to mouse at maximal electroshock test at 4 hr after the drug administered with dose of 30 mg/kg; 0/1= No of animals protected /No of animals tested; assay type: functional
[7] = test system: Mus musculus; assay: Anti convulsant activity administered intra peritoneally to mouse at maximal electroshock test at 4 hr after the drug administered with dose of 100 mg/kg; 0/3= No of animals protected /No of animals tested; assay type: functional
[8] = test system: Mus musculus; assay: Anti convulsant activity administered intra peritoneally to mouse at maximal electroshock test at 4 hr after the drug administered with dose of 300 mg/kg; 0/1= No of animals protected /No of animals tested; assay type: functional
[9] = test system: Mus musculus; assay: Anti convulsant activity administered intra peritoneally to mouse at maximal electroshock test at 0.5 h after the drug administered with dose of 30 mg/kg; 0/1= No of animals protected /No of animals tested; assay type: functional
[10] = test system: Mus musculus; assay: Anti convulsant activity administered intra peritoneally to mouse for subcutaneous metrazol test at 4 hr after the drug administered with dose of 30 mg/kg; 0/1= No of animals protected /No of animals tested; assay type: functional; settings: route intraperitoneal
[11] = test system: Mus musculus; assay: Anti convulsant activity administered intra peritoneally to mouse at maximal electroshock test at 0.5 hr after the drug administered with dose of 100 mg/kg; 0/3= No of animals protected /No of animals tested; assay type: functional
[12] = test system: Mus musculus; assay: Anti convulsant activity administered intra peritoneally to mouse at maximal electroshock test at 0.5 h after the drug administered with dose of 300 mg/kg; 0/1= No of animals protected /No of animals tested; assay type: functional
[13] = test system: Mus musculus; assay: Anti convulsant activity administered intra peritoneally to mouse for subcutaneous metrazol test at 4 hr after the drug administered with dose of 100 mg/kg; 0/1= No of animals protected /No of animals tested; assay type: functional
[14] = test system: Rattus norvegicus; assay: Anticonvulsant activity after oral administration of 100 mg/kg dose after 1 hr in rats;+ means 25% of the animals protected; assay type: functional, organism-based; set-up: dose 100 mg/kg
Procedure, shortened: (§1)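 Oral dosing of rats at a single dose, compound dissolved or suspended in 0.5% methylcellulose. Protection in the MES or scMet test checked 15 min, 30 min, 1 h, 2 h and 4 h after dosing. Scored as 25/50/75/100% of animals protected (+ to ++++), – for none.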

[15] = test system: Rattus norvegicus; assay: Anticonvulsant activity after oral administration of 100 mg/kg dose after 30 min in rats; +means 25% of the animals protected; assay type: functional, organism-based; set-up: dose 100 mg/kg; procedure, shortened: as §1
[16] = test system: Mus musculus; assay: Anti convulsant activity administered intra peritoneally to mouse for subcutaneous metrazol test at 4 hr with dose of 300 mg/kg; 0/1= No of animals protected /No of animals tested; assay type: functional
[17] = test system: Mus musculus; assay: Anti convulsant activity administered intra peritoneally to mouse for subcutaneous metrazol test at 0.5 hr with dose of 30 mg/kg; 0/1= No of animals protected /No of animals tested; assay type: functional
[18] = test system: Mus musculus; assay: Anti convulsant activity administered intra peritoneally to mouse for subcutaneous metrazol test at 0.5 hr with dose of 100 mg/kg; 0/1= No of animals protected /No of animals tested; assay type: functional
[19] = test system: Mus musculus; assay: Anti convulsant activity administered intra peritoneally to mouse for subcutaneous metrazol test at 0.5 h with dose of 300 mg/kg; 0/1= No of animals protected /No of animals tested; assay type: functional
[20] = test system: Mus musculus; assay: Anticonvulsant activity administered intraperitoneally to mouse for toxicity at 4 hr with dose of 30 mg/kg; assay type: functional; settings: route intraperitoneal
Procedure, shortened: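 Mice given compound i.p. at 30, 100 or 300 mg/kg, dissolved or suspended in 0.5% methylcellulose. Toxicity scored 0.5 h and 4 h after dosing, recorded as number of animals showing toxicity per number tested.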

[21] = (§2) Anti convulsant activity administered intra peritoneally to mouse for toxicity at 4 hr with dose of 30 mg/kg; 0/2= No of animals exhibiting toxicity /No of animals tested; assay type: organism-based; set-up: dose 30 mg/kg; settings: in vivo, ip
[22] = Anti convulsant activity administered intra peritoneally to mouse for toxicity at 0.5 hr with dose of 100 mg/kg; 0/8= No of animals exhibiting toxicity /No of animals tested; assay type: organism-based; set-up: dose 100 mg/kg; settings: in vivo, ip
[23] = Anti convulsant activity administered intra peritoneally to mouse for toxicity at 0.5 hr with dose of 300 mg/kg; 0/4= No of animals exhibiting toxicity /No of animals tested; assay type: organism-based; set-up: dose 300 mg/kg; settings: in vivo, ip
[24] = test system: Rattus norvegicus; assay: Anticonvulsant activity after oral administration of 50 mg/kg dose after 30 min in rats; + means 25% of the animals protected; assay type: functional, organism-based; set-up: dose 50 mg/kg
Procedure, shortened: (§3)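 Rats dosed orally with compound dissolved or suspended in 0.5% methylcellulose (0.04 mL per 10 g body weight). Anticonvulsant protection (MES or scMet) and toxicity scored at 15 min, 30 min, 1 h, 2 h and 4 h after dosing. Graded in steps of 25% of animals protected or showing toxicity.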

[25] = test system: Mus musculus; assay: as §2; assay type: functional
[26] = test system: Rattus norvegicus; assay: Anticonvulsant activity after oral administration of 100 mg/kg dose after 1 hr in rats; + means 25% of the animals protected; assay type: functional, organism-based; set-up: dose 100 mg/kg; procedure, shortened: as §1
[27] = test system: Rattus norvegicus; assay: Anticonvulsant activity after oral administration of 100 mg/kg dose after 2 hr in rats; + means 25% of the animals protected; assay type: functional, organism-based; set-up: dose 100 mg/kg; procedure, shortened: as §1
[28] = test system: Rattus norvegicus; assay: Anticonvulsant activity after oral administration of 100 mg/kg dose after 4 hr in rats; +means 25% of the animals protected; assay type: functional, organism-based; set-up: dose 100 mg/kg; procedure, shortened: as §1
[29] = test system: Rattus norvegicus; assay: Anticonvulsant activity after oral administration of 100 mg/kg dose after 4 hr in rats;+ means 25% of the animals protected; assay type: functional, organism-based; set-up: dose 100 mg/kg; procedure, shortened: as §1
[30] = Anti convulsant activity administered intra peritoneally to mouse for toxicity at 4 hr with dose of 300 mg/kg; 1/2= No of animals exhibiting toxicity /No of animals tested; assay type: organism-based; set-up: dose 300 mg/kg; settings: in vivo, ip
[31] = test system: Mus musculus; assay: Anti convulsant activity administered intra peritoneally to mouse at maximal electroshock test at 0.5 hr after the drug administered with dose of 300 mg/kg; 1/1= No of animals protected /No of animals tested; assay type: functional
[32] = test system: Rattus norvegicus; assay: Anticonvulsant activity after oral administration of 30 mg/kg dose after 15 min in rats; + means 25% of the animals protected; assay type: functional, organism-based; set-up: dose 30 mg/kg; procedure, shortened: as §1
[33] = test system: Mus musculus; assay: Anti convulsant activity administered intra peritoneally to mouse for subcutaneous metrazol test at 0.5 hr with dose of 300 mg/kg; 1/1= No of animals protected /No of animals tested; assay type: functional
[34] = test system: Rattus norvegicus; assay: Anticonvulsant activity after oral administration of 30 mg/kg dose after 4 hr in rats; +means 25% of animals protected; assay type: functional, organism-based; set-up: dose 30 mg/kg; procedure, shortened: as §1
[35] = test system: Rattus norvegicus; assay: Anticonvulsant activity after oral administration of 100 mg/kg dose after 30 min in rats; +++ means 75% of the animals protected; assay type: functional, organism-based; set-up: dose 100 mg/kg; procedure, shortened: as §1
[36] = test system: Rattus norvegicus; assay: Anticonvulsant activity after oral administration of 100 mg/kg dose after 2 hr in rats;++ means 50% of the animals protected; assay type: functional, organism-based; set-up: dose 100 mg/kg; procedure, shortened: as §1
[37] = test system: Rattus norvegicus; assay: Anticonvulsant activity after oral administration of 30 mg/kg dose after 30 min in rats; -means No protection; assay type: functional, organism-based; set-up: dose 30 mg/kg; procedure, shortened: as §1
[38] = test system: Rattus norvegicus; assay: Anticonvulsant activity after oral administration of 50 mg/kg dose after 30 min in rats; ++ means 50% of animals protected; assay type: functional, organism-based; set-up: dose 50 mg/kg; procedure, shortened: as §3
[39] = test system: Rattus norvegicus; assay: Anticonvulsant activity after oral administration of 50 mg/kg dose after 15 min in rats; +++ means 75% of the animals protected; assay type: functional, organism-based; set-up: dose 50 mg/kg; procedure, shortened: as §1

CC(CO)NC(=O)C1C(C)(C)C1(C)C (stereo not drawn)
Toxicity [1]: 0 | Toxicity [2]: 0 | Toxicity [3]: 0 | Toxicity [4]: 1 | Toxicity [5]: 4 | Activity [6]: 0 | Activity [7]: 0 | Activity [8]: 0 | Activity [9]: 0 | Activity [10]: 0 | Activity [11]: 0 | Activity [12]: 0 | Activity [13]: 0 | Activity [14]: 25% of the animals protected | Activity [15]: 25% of the animals protected | Activity [16]: 0 | Activity [17]: 0 | Activity [18]: 0 | Activity [19]: 0 | Toxicity [20]: 0

CC1(C)C(C(=O)NNC(=O)C2C(C)(C)C2(C)C)C1(C)C
Toxicity [1]: 0 | Toxicity [21]: 0 | Toxicity [2]: 0 | Toxicity [3]: 0 | Toxicity [22]: 0 | Toxicity [23]: 0 | Activity [6]: 0 | Activity [7]: 0 | Activity [8]: 0 | Activity [9]: 0 | Activity [10]: 0 | Activity [12]: 0 | Activity [13]: 0 | Activity [24]: 25% of the animals protected | Activity [16]: 0 | Activity [17]: 0 | Activity [19]: 0 | Activity [25]: 0

CCC(CO)NC(=O)C1C(C)(C)C1(C)C (stereo not drawn)
Toxicity [1]: 0 | Toxicity [2]: 0 | Toxicity [3]: 0 | Toxicity [4]: 1 | Toxicity [5]: 4 | Activity [6]: 0 | Activity [7]: 0 | Activity [8]: 0 | Activity [9]: 0 | Activity [10]: 0 | Activity [11]: 0 | Activity [12]: 0 | Activity [13]: 0 | Activity [26]: 25% of the animals protected | Activity [27]: 25% of the animals protected | Anticonvulsant Activity [28]: 25% of the animals protected | Activity [29]: 25% of the animals protected | Activity [16]: 0 | Activity [17]: 0 | Activity [18]: 0 | Activity [19]: 0 | Toxicity [20]: 0

CC1(C)C(C(=O)NCCF)C1(C)C
Toxicity [21]: 0 | Toxicity [2]: 0 | Toxicity [30]: 1 | Toxicity [3]: 0 | Toxicity [22]: 0 | Toxicity [5]: 4 | Activity [6]: 0 | Activity [7]: 0 | Activity [8]: 0 | Activity [9]: 0 | Activity [10]: 0 | Activity [11]: 0 | Activity [31]: 1 | Activity [13]: 0 | Activity [32]: 25% of animals protected | Activity [16]: 1 | Activity [17]: 0 | Activity [18]: 0 | Activity [33]: 1 | Activity [34]: 25% of animals protected

CC1(C)C(C(=O)NCCS(=O)(=O)[O-])C1(C)C.[Na+]
Toxicity [1]: 0 | Toxicity [21]: 0 | Toxicity [2]: 0 | Toxicity [3]: 0 | Toxicity [22]: 0 | Toxicity [23]: 0 | Activity [6]: 0 | Activity [7]: 0 | Activity [8]: 0 | Activity [9]: 0 | Activity [10]: 0 | Activity [12]: 0 | Activity [13]: 0 | Activity [26]: 25% of the animals protected | Activity [27]: 25% of the animals protected | Activity [28]: 25% of the animals protected | Activity [35]: 25% of the animals protected | Activity [16]: 0 | Activity [17]: 0 | Activity [19]: 0 | Activity [25]: 0 | Anticonvulsant Activity [36]: 50% of the animals protected

CC1(C)C(C(=O)NCCO)C1(C)C
Toxicity [1]: 0 | Toxicity [21]: 0 | Toxicity [2]: 0 | Toxicity [3]: 0 | Toxicity [4]: 1 | Toxicity [5]: 4 | Activity [37]: 75% of the animals protected | Activity [6]: 0 | Activity [7]: 0 | Activity [8]: 0 | Activity [9]: 0 | Activity [10]: 0 | Activity [11]: 0 | Activity [31]: 1 | Activity [13]: 0 | Anticonvulsant Activity [38]: 50% of animals protected | Activity [16]: 0 | Activity [17]: 0 | Activity [18]: 0 | Activity [33]: 1 | Activity [39]: 75% of the animals protected
